Data from ChEMBL document CHEMBL1156438, “Resolvin D1 and its aspirin-triggered 17R epimer. Stereochemical assignments, anti-inflammatory properties, and enzymatic inactivation” (J Biol Chem, 2007).
The source made the active and inactive calls. No cut-off for these calls is given here.

Legend:
[1] = Antiinflammatory activity in human polymorphonuclear leukocytes assessed as inhibition of n-formylmethionylleucylphenylalanine-stimulated transendothelial migration at 10 nM after 15 mins; format: functional; set-up: scale not given: the % may be the effect or the level left
Outline: (§1)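 Human PMNs from venous blood (Histopaque 1077/1119 double gradient, NH4Cl lysis, >90% pure) in HBSS pH 7.4, preincubated 15 min at room temperature with 0–1000 nm compound; 10^6 cells added atop HMEC-1 monolayers on Transwell inserts; 100 nm fMLP lower chamber; migration 30 min, 37 °C, quantified by MPO; expressed as % reduction versus untreated PMNs.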

[2] = Antiinflammatory activity in human polymorphonuclear leukocytes assessed as inhibition of n-formylmethionylleucylphenylalanine-stimulated transendothelial migration after 15 mins; details: 0.25 h
Mus musculus [3] = assay: Antiinflammatory activity in FVB mouse peritonitis model assessed as reduction in zymosan-induced polymorphonuclear leukocyte infiltration at 100 ng, iv after 4 hrs; format: functional; set-up: scale not given: the % may be the effect or the level left
Outline: (§2)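 Male FVB mice, 6–8 weeks, isoflurane-anesthetized; compounds as carboxymethyl esters given iv by tail vein in 100 μl saline (0.05–50 μgkg–1 range), then zymosan A 1 mg/ml ip. Peritoneal lavage at 4 h; cells counted after trypan blue, differentials by Wright-Giemsa cytospin; reduction versus saline vehicle plus zymosan; mean ± S.E., n = 3.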

Mus musculus [4] = assay: Antiinflammatory activity in FVB mouse peritonitis model assessed as reduction in zymosan-induced polymorphonuclear leukocyte infiltration at 1 ng, iv after 4 hrs; format: functional, organism-based; outline: as §2
Mus musculus [5] = assay: Antiinflammatory activity in FVB mouse peritonitis model assessed as reduction in zymosan-induced total leukocyte infiltration at 10 ng, iv after 4 hrs; format: functional; set-up: scale not given: the % may be the effect or the level left; outline: as §2
Mus musculus [6] = assay: Antiinflammatory activity in iv dosed FVB mouse peritonitis model assessed as reduction in zymosan-induced polymorphonuclear leukocyte infiltration at after 4 hrs; format: functional, organism-based
[7] = Antiinflammatory activity in human polymorphonuclear leukocytes assessed as inhibition of n-formylmethionylleucylphenylalanine-stimulated transendothelial migration at 1 uM after 15 mins; format: functional; set-up: scale not given: the % may be the effect or the level left; outline: as §1
Mus musculus [8] = assay: Antiinflammatory activity in FVB mouse peritonitis model assessed as reduction in zymosan-induced polymorphonuclear leukocytes infiltration at 10 ng, iv after 4 hrs; format: functional; set-up: scale not given: the % may be the effect or the level left; outline: as §2

Row | SMILES | Activity [1] [%] | EC50 [2] [nM] | Activity (Mus musculus [3]) [%] | Activity (Mus musculus [4]) | Activity (Mus musculus [5]) [%] | Activity (Mus musculus [6]) | Activity [7] [%] | Activity (Mus musculus [8])
1 | CC/C=C\C[C@H](O)/C=C/C=C\C=C\C=C\[C@@H](O)[C@@H](O)C/C=C\CCC(=O)O | 50 | 30 | 35 | Active | 8 | Dose-dependent effect |  | 
2 | CC/C=C\C[C@@H](O)/C=C/C=C\C=C\C=C\[C@@H](O)[C@@H](O)C/C=C\CCC(=O)O | 50 | 30 | 35 | Active | 23 | Dose-dependent effect | 65 | 
3 | CC/C=C\C[C@@H](O)/C=C/C=C\C=C\C=C\C(=O)[C@@H](O)C/C=C\CCC(=O)O |  |  |  |  |  |  |  | 41%
4 | CC/C=C\CC(=O)/C=C/C=C\C=C\C=C\[C@@H](O)[C@@H](O)C/C=C\CCC(=O)O |  |  |  |  |  |  |  | inactive
